Columns and labels:
[1] = Selectivity index, ratio of CC50 for human A549 cells to IC50 for Influenza A Puerto Rico/8/34/H1N1 infected in human A549 cells; type: toxicity, cell-based; settings: read-out: Selectivity Index
Procedure, shortened: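 MDCK or A549 cells (2.5 × 10⁵/well) infected with A/Puerto Rico/8/34 H1N1 for 1 h at 37 °C, then washed. Compound (0.5–20 μM) added in 2% FBS medium for 24 h, with DMSO final ≤0.2%. Virus in supernatants read by hemagglutination. CC₅₀ by MTT (2 × 10⁴ cells/well, same concentrations, 24 h, absorbance 570 nm). SI = CC₅₀/IC₅₀.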

Influenza A virus [2] = test: Antiviral activity against Influenza A Puerto Rico/8/34/H1N1 infected in human A549 cells assessed as inhibition of viral replication after 24 hrs by hemagglutination assay; type: functional, organism-based; settings: A/Puerto Rico/8/1934(H1N1), A549, 24 h
[3] = Cytotoxicity against human A549 cells assessed as reduction in cell viability measured after 24 hrs by MTT assay; type: cell-based; settings: A549 cells
[4] = Cytotoxicity against human Huh-7 cells assessed as reduction in cell viability by Celltiter-Glo luminescent cell viability assay; type: cell-based; settings: Huh-7 cells
Procedure, shortened: (§1)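 Compound-exposed cells assessed by CellTiter-Glo luminescence versus DMSO control; CC50 from dose-response.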

dengue virus type 2 [5] = test: Antiviral activity against Dengue virus serotype 2 New Guinea C infected in pre-seeded Huh-7 cells assessed as inhibition of viral replication incubated for 72 hrs by immunodetection based direct yield reduction assay; type: functional, organism-based; settings: Dengue virus, New Guinea C, Huh-7, 72 h; read-out: IC50
dengue virus type 2 [6] = test: Antiviral activity against Dengue virus serotype 2 New Guinea C infected in pre-seeded Huh-7 cells assessed as inhibition of viral replication incubated for 72 hrs by immunodetection based plaque reduction assay; type: functional, organism-based; settings: Huh-7, 72 h
[7] = Selectivity index, ratio of CC50 for human Huh-7 cells to IC50 for Dengue virus serotype 2 New Guinea C infected in pre-seeded Huh-7 cells assessed as inhibition of viral replication incubated for 72 hrs by immunodetection based secondary yield reduction assay; type: toxicity, cell-based; settings: read-out: Selectivity Index
[8] = Selectivity index, ratio of CC50 for human Huh-7 cells to IC50 for Dengue virus serotype 2 New Guinea C infected in pre-seeded Huh-7 cells assessed as inhibition of viral replication incubated for 72 hrs by immunodetection based direct yield reduction assay; type: toxicity, cell-based; settings: read-out: Selectivity Index
Procedure, shortened: (§2)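 Direct yield reduction in Huh7 cells (7000/well), infected with 50 TCID₅₀ of DENV or ZIKV, or 25 TCID₅₀ of WNV. Adsorption 1 h at 37 °C, then virus removed and serial compound dilutions added. Incubated 72 h (DENV, ZIKV) or 48 h (WNV). Viral antigen immunodetected on the monolayer. IC₅₀ by non-linear regression, mean of three experiments. SI = CC₅₀ (Huh7, CellTiter-Glo luminescence)/IC₅₀.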

[9] = Selectivity index, ratio of CC50 for human Huh-7 cells to IC50 for Dengue virus serotype 2 New Guinea C infected in pre-seeded Huh-7 cells assessed as inhibition of viral replication incubated for 72 hrs by immunodetection based plaque reduction assay; type: toxicity, cell-based; settings: read-out: Selectivity Index
Zika virus [10] = test: Antiviral activity against Zika virus H/PF/2013 infected in pre-seeded Huh-7 cells assessed as inhibition of viral replication incubated for 72 hrs by immunodetection based secondary yield reduction assay; type: functional, organism-based; settings: H/PF/2013, Huh-7, 72 h
Zika virus [11] = test: Antiviral activity against Zika virus H/PF/2013 infected in pre-seeded Huh-7 cells assessed as inhibition of viral replication incubated for 72 hrs by immunodetection based direct yield reduction assay; type: functional, organism-based; settings: H/PF/2013, Huh-7, 72 h; procedure, shortened: as §2
Zika virus [12] = test: Antiviral activity against Zika virus H/PF/2013 infected in pre-seeded Huh-7 cells assessed as inhibition of viral replication incubated for 72 hrs by immunodetection based plaque reduction assay; type: functional, organism-based; settings: H/PF/2013, Huh-7, 72 h
[13] = Selectivity index, ratio of CC50 for human Huh-7 cells to IC50 for Zika virus H/PF/2013 infected in pre-seeded Huh-7 cells assessed as inhibition of viral replication incubated for 72 hrs by immunodetection based secondary yield reduction assay; type: toxicity, cell-based; settings: read-out: Selectivity Index
[14] = Selectivity index, ratio of CC50 for human Huh-7 cells to IC50 for Zika virus H/PF/2013 infected in pre-seeded Huh-7 cells assessed as inhibition of viral replication incubated for 72 hrs by immunodetection based direct yield reduction assay; type: toxicity, cell-based; settings: read-out: Selectivity Index; procedure, shortened: as §2
[15] = Selectivity index, ratio of CC50 for human Huh-7 cells to IC50 for Zika virus H/PF/2013 infected in pre-seeded Huh-7 cells assessed as inhibition of viral replication incubated for 72 hrs by immunodetection based plaque reduction assay; type: toxicity, cell-based; settings: read-out: Selectivity Index
West Nile virus [16] = test: Antiviral activity against West Nile virus lineage 1 (Italy/2009) infected in pre-seeded Huh-7 cells assessed as inhibition of viral replication incubated for 48 hrs by immunodetection based direct yield reduction assay; type: functional, organism-based; settings: West Nile virus, lineage 1 (Italy/2009), Huh-7, 48 h; read-out: IC50
West Nile virus [17] = test: Antiviral activity against West Nile virus lineage 1 (Italy/2009) infected in pre-seeded Huh-7 cells assessed as inhibition of viral replication incubated for 48 hrs by immunodetection based plaque reduction assay; type: functional, organism-based; settings: Huh-7, 48 h
[18] = Selectivity index, ratio of CC50 for human Huh-7 cells to IC50 for West Nile virus lineage 1 (Italy/2009) infected in pre-seeded Huh-7 cells assessed as inhibition of viral replication incubated for 48 hrs by immunodetection based direct yield reduction assay; type: toxicity, cell-based; settings: read-out: Selectivity Index; procedure, shortened: as §2
[19] = Selectivity index, ratio of CC50 for human Huh-7 cells to IC50 for West Nile virus lineage 1 (Italy/2009) infected in pre-seeded Huh-7 cells assessed as inhibition of viral replication incubated for 48 hrs by immunodetection based plaque reduction assay; type: toxicity, cell-based; settings: read-out: Selectivity Index
[20] = Cytotoxicity against MDCK cells assessed as reduction in cell viability measured after 24 hrs by MTT assay; type: cell-based, Canis lupus familiaris; settings: dog, MDCK cells
Influenza A virus [21] = test: Antiviral activity against Influenza A Puerto Rico/8/34/H1N1 infected in MDCK cells assessed as inhibition of viral replication measured in supernatants of infected cells after 24 hrs by hemagglutination assay; type: functional, organism-based; settings: A/Puerto Rico/8/1934(H1N1)
[22] = (§3) Cytotoxicity against African green monkey Vero E6 cells infected with SARS-COV-2 by celltiter-glo luminescent cell viability assay; type: cell-based, Vero C1008; settings: chlorocebus sabaeus, Vero E6 cells infected with SARS-COV-2; procedure, shortened: as §1
SARS-CoV-2 [23] = test: Antiviral activity against SARS-COV 2 infected in monkey Vero E6 cells assessed as inhibition of viral replication at MOI of 0.01 and incubated after 2 hrs post infection for 48 hrs by direct yield reduction assay; type: functional, organism-based; settings: Severe acute respiratory syndrome coronavirus 2, Vero C1008
[24] = (§4) Cytotoxicity against human Calu-3 cells infected with SARS-COV-2 by celltiter-glo luminescent cell viability assay; type: cell-based; settings: Calu-3 cells infected with SARS-COV-2; procedure, shortened: as §1
SARS-CoV-2 [25] = test: Antiviral activity against SARS-COV 2 infected in human Calu-3 cells assessed as inhibition of viral replication at MOI of 0.01 and incubated after 2 hrs post infection for 48 hrs by direct yield reduction assay; type: functional, organism-based; settings: Severe acute respiratory syndrome coronavirus 2, Calu-3
[26] = Selectivity index, ratio of CC50 for human Calu-3 cells infected with SARS-COV-2 to IC50 for SARS-COV 2 infected in human Calu-3 cells; type: toxicity, cell-based; settings: read-out: Selectivity Index
SARS-CoV-2 [27] = test: Antiviral activity against SARS-COV 2 infected in human Calu-3 cells assessed as inhibition of viral replication at MOI of 0.01 followed by removal of test compound after cell virus adsorption incubated for 72 hrs by ENTRY-DYRA method; type: functional, organism-based; settings: Severe acute respiratory syndrome coronavirus 2, Calu-3, 72 h
Huh-7 = test: Cytotoxicity against human Huh-7 cells infected with SARS-COV-2 assessed as reduction in cell viability by celltiter-glo luminescent cell viability assay; type: cell-based; settings: huh-7; procedure, shortened: as §1
SARS-CoV-2 [28] = test: Antiviral activity against SARS-COV 2 infected in human Huh-7 cells assessed as inhibition of viral replication at MOI of 0.01 and incubated after 2 hrs post infection for 48 hrs by direct yield reduction assay; type: functional, organism-based; settings: Severe acute respiratory syndrome coronavirus 2, Huh-7
[29] = Selectivity index, ratio of CC50 for human Huh-7 cells infected with SARS-COV-2 to IC50 for SARS-COV 2 infected in human Huh-7; type: toxicity; settings: read-out: Selectivity Index
Vero C1008 = test: as §3; type: cell-based; settings: chlorocebus sabaeus, vero c1008; procedure, shortened: as §1
Caco-2 = test: Cytotoxicity against human Caco2 cells infected with SARS-COV-2 assessed as reduction in cell viability by celltiter-glo luminescent cell viability assay; type: cell-based; procedure, shortened: as §1
SARS-CoV-2 [30] = test: Antiviral activity against SARS-COV 2 infected in human Caco-2 cells assessed as inhibition of viral replication at MOI of 0.01 and incubated after 2 hrs post infection for 48 hrs by immunodetection assay; type: functional, organism-based; settings: Severe acute respiratory syndrome coronavirus 2, Caco-2
[31] = Selectivity index, ratio of CC50 for human Caco-2 cells infected with SARS-COV-2 to IC50 of SARS-COV 2 infected in human Caco-2 cells; type: toxicity, cell-based; settings: read-out: Selectivity Index
[32] = Selectivity index, ratio of CC50 for African green monkey Vero E6 cells infected with SARS-COV-2 to IC50 for SARS-COV 2 infected in monkey Vero E6 cells; type: toxicity, cell-based, Vero C1008; settings: read-out: Selectivity Index
Calu-3 = test: as §4; type: cell-based; settings: calu-3; procedure, shortened: as §1
SARS-CoV-2 [33] = test: Antiviral activity against SARS-COV 2 infected in human Huh-7 cells; type: functional, organism-based; settings: Severe acute respiratory syndrome coronavirus 2, Huh-7
SARS-CoV-2 [34] = test: Antiviral activity against SARS-COV 2 infected in human Caco-2 cells; type: functional, organism-based; settings: Severe acute respiratory syndrome coronavirus 2, Caco-2
SARS-CoV-2 [35] = test: Antiviral activity against SARS-COV 2 infected in African green monkey Vero E6 cells; type: functional, organism-based; settings: Severe acute respiratory syndrome coronavirus 2, Vero C1008

SMILES: NC(=O)c1ncn([C@@H]2O[C@H](CO)[C@@H](O)[C@H]2O)n1 [RIBAVIRIN]
- selectivity ratio [1]: > 1.3
- IC50 (Influenza A virus [2]): 37.4 µM
- CC50 at 24 h [3]: > 50 µM
- CC50 [4]: 200 µM
- IC50 (dengue virus type 2 [5]): 7.6 µM
- IC50 (dengue virus type 2 [6]): 4.1 µM
- selectivity ratio at 72 h [7]: 50
- selectivity ratio at 72 h [8]: 26
- selectivity ratio at 72 h [9]: 49
- IC50 (Zika virus [10]): 4.4 µM
- IC50 (Zika virus [11]): 3.8 µM
- IC50 (Zika virus [12]): 2.2 µM
- selectivity ratio at 72 h [13]: 45
- selectivity ratio at 72 h [14]: 53
- selectivity ratio at 72 h [15]: 91
- IC50 (West Nile virus [16]): 9.5 µM
- IC50 (West Nile virus [17]): 6.7 µM
- selectivity ratio at 48 h [18]: 21
- selectivity ratio at 48 h [19]: 30
- CC50 at 24 h [20]: > 50 µM
- IC50 (Influenza A virus [21]): 9.5 µM
- CC50 [22]: > 400 µM
- IC50 (SARS-CoV-2 [23]): 110 µM

SMILES: CN(C)C(=O)COC(=O)Cc1ccc(OC(=O)c2ccc(NC(=N)N)cc2)cc1 [CAMOSTAT]
- CC50 [24]: 200 µM
- IC50 (SARS-CoV-2 [25]): 0.82 µM
- selectivity ratio [26]: 243
- IC50 (SARS-CoV-2 [27]): 0.04 µM

SMILES: CCC(CC)COC(=O)[C@H](C)N[P@](=O)(OC[C@H]1O[C@@](C#N)(c2ccc3c(N)ncnn23)[C@H](O)[C@@H]1O)Oc1ccccc1 [REMDESIVIR]
- CC50 (Huh-7): 77 µM
- IC50 (SARS-CoV-2 [28]): 0.004 µM
- selectivity ratio [29]: 19200
- CC50 (Vero C1008): 166 µM
- CC50 (Caco-2): 80 µM
- IC50 (SARS-CoV-2 [30]): 0.01 µM
- selectivity ratio [31]: 8000
- IC50 (SARS-CoV-2 [23]): 6 µM
- selectivity ratio [32]: 28
- CC50 (Calu-3): 97 µM
- IC50 (SARS-CoV-2 [25]): 0.11 µM
- selectivity ratio [26]: 882
- IC50 (SARS-CoV-2 [33]): 0.002 µM
- IC50 (SARS-CoV-2 [34]): 0.38 µM
- IC50 (SARS-CoV-2 [35]): 26.9 µM

— ChEMBL document CHEMBL4842338, “System-oriented optimization of multi-target 2,6-diaminopurine derivatives: Easily accessible broad-spectrum antivirals active against flaviviruses, influenza virus and SARS-CoV-2” (Eur J Med Chem, 2021)
